Reference: ChEMBL document CHEMBL4020840, “Synthesis and Biological Evaluation of Selenium-Containing 4-Anilinoquinazoline Derivatives as Novel Antimitotic Agents” (J Med Chem, 2018)

System: A549
Assay: Antitumor activity against human A549 cells xenografted in Balb/c mouse assessed as tumor growth inhibition at 30 mg/kg, ip treated once in 2 days for 10 days relative to control
Assay type: functional
Conditions: read-out: TGI
How it was run: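 Male BALB/c nude mice, 5 weeks old, 18−20 g. Right flank injected sc with 0.1 mL of 1 × 10⁷ cells/mL log-phase A549 in FBS-free DMEM. At ~100 mm³, randomised into groups of 5 and dosed ip every 2 days; vehicle controls got equal volume. Tumour volume (0.5 × length × width²) and body weight recorded every 2 days.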

Compound `COc1ccc(/C=C\c2cc(OC)c(OC)c(OC)c2)cc1OP(=O)(O)O` [FOSBRETABULIN] has an inhibition in vivo at 30 mg/kg of 56.6%.
